From ChEMBL document CHEMBL1157190, “Design, synthesis, and anticonvulsant activity of N-phenylamino derivatives of 3,3-dialkyl-pyrrolidine-2,5-diones and hexahydro-isoindole-1,3-diones” (Bioorg Med Chem, 2008)
Calls of active or inactive are those of the source. No cut-off for these calls is given here.

What was measured:
Mus musculus [1] = experiment: Anticonvulsant activity in ip dosed CF1 albino mouse assessed as inhibition of maximal electroshock-induced electrical stimulus after 0.5 hr; format: functional
Summary of the method: (§1)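 Male CF-1 mice injected intraperitoneally at 30, 100 and 300 mg/kg, suspended in 0.5% methylcellulose/water. MES or subcutaneous pentylenetetrazole challenge at 0.5 and 4 h; selected compounds also at 1 or 2 h.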

Mus musculus [2] = experiment: Anticonvulsant activity in ip dosed CF1 albino mouse assessed as inhibition of subcutaneous pentylenetetrazole-induced electrical stimulus after 0.5 hr; format: functional; summary of the method: as §1
Mus musculus [3] = experiment: Neurotoxicity in ip dosed CF1 albino mouse after 0.5 hr by rotarod test; format: toxicity, organism-based; conditions: in vivo
Summary of the method: (§2)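 CF-1 mice given 30, 100 or 300 mg/kg ip in 0.5% methylcellulose/water, examined at 0.5 and 4 h. Rotorod test: neurotoxicity is the inability to keep equilibrium on the rod for a given time. Value is the minimum dose giving motor impairment; a dash means none at 300 mg/kg.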

[4] = Lipophilicity, log kw of compound by RP-HPLC; format: physicochemical
Summary of the method: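 RP-HPLC on a C18 end-capped column at room temperature, with UV detection at 214 nm and uracil as the unretained marker. Capacity factor k = (tr − t0)/t0, from the mean of three measurement sets. log k extrapolated to 100% water (log k = log kw − Sφ) to give log kw.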

Rattus norvegicus [5] = experiment: Anticonvulsant activity in Sprague-Dawley rat assessed as protection against seizure at 30 mg/kg, po after 0.25 hr by maximal electroshock test; format: functional
Summary of the method: (§3)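 Male Sprague–Dawley rats; compound suspended in 0.5% methylcellulose/water and given orally at a fixed 30 mg/kg, four rats per time point. MES test run at 0.25, 0.5, 1, 2 and 4 h after dosing, with motor impairment checked in parallel. Read-out: number of rats of four protected.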

Rattus norvegicus [6] = experiment: Anticonvulsant activity in Sprague-Dawley rat assessed as protection against seizure at 30 mg/kg, po after 0.5 hr by maximal electroshock test; format: functional; summary of the method: as §3
Rattus norvegicus [7] = experiment: Anticonvulsant activity in Sprague-Dawley rat assessed as protection against seizure at 30 mg/kg, po after 1 hr by maximal electroshock test; format: functional; summary of the method: as §3
Rattus norvegicus [8] = experiment: Anticonvulsant activity in Sprague-Dawley rat assessed as protection against seizure at 30 mg/kg, po after 2 hrs by maximal electroshock test; format: functional; summary of the method: as §3
Rattus norvegicus [9] = experiment: Anticonvulsant activity in Sprague-Dawley rat assessed as protection against seizure at 30 mg/kg, po after 4 hrs by maximal electroshock test; format: functional; summary of the method: as §3
Rattus norvegicus [10] = experiment: Anticonvulsant activity in po dosed Sprague-Dawley rat assessed as inhibition of maximal electroshock-induced electrical stimulus after 0.5 hr; format: functional
Summary of the method: (§4)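 Oral dosing in male Sprague–Dawley rats at the previously estimated time of peak effect. Groups of eight rats received various doses until at least three points fell between 10 and 90% MES protection or minimal neurotoxicity (rotorod). ED50 and TD50 with 95% confidence intervals from regression of the plotted data; protective index = TD50/ED50.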

[11] = Neurotoxicity in po dosed Sprague-Dawley rat after 0.5 hr by rotarod test; format: toxicity, organism-based; conditions: in vivo; summary of the method: as §4
Rattus norvegicus [12] = species: Rattus norvegicus; experiment: Protective index, ratio of TD50 for Sprague-Dawley rat by rotarod test to ED50 for Sprague-Dawley rat by MES test after 0.5 hr; format: functional; summary of the method: as §4
Mus musculus [13] = experiment: Anticonvulsant activity in ip dosed CF1 albino mouse assessed as inhibition of maximal electroshock-induced electrical stimulus at 300 mg/kg after 4 hrs; format: functional, organism-based; set-up: dose 300 mg/kg; summary of the method: as §1
Mus musculus [14] = experiment: Anticonvulsant activity in ip dosed CF1 albino mouse assessed as inhibition of subcutaneous pentylenetetrazole-induced electrical stimulus at 300 mg/kg after 4 hrs; format: functional, organism-based; set-up: dose 300 mg/kg; summary of the method: as §1
Mus musculus [15] = experiment: Neurotoxicity in ip dosed CF1 albino mouse at 300 mg/kg after 4 hrs by rotarod test; format: toxicity, organism-based; set-up: dose 300 mg/kg, route intraperitoneal; conditions: in vivo; summary of the method: as §2
Mus musculus [16] = experiment: Anticonvulsant activity in ip dosed CF1 albino mouse assessed as inhibition of maximal electroshock-induced electrical stimulus after 4 hrs; format: functional; summary of the method: as §1
Mus musculus [17] = experiment: Anticonvulsant activity in ip dosed CF1 albino mouse assessed as inhibition of maximal electroshock-induced electrical stimulus after 1 hr; format: functional; summary of the method: as §1
Mus musculus [18] = experiment: Anticonvulsant activity in ip dosed CF1 albino mouse assessed as inhibition of subcutaneous pentylenetetrazole-induced electrical stimulus after 4 hrs; format: functional; summary of the method: as §1
Mus musculus [19] = experiment: Neurotoxicity in ip dosed CF1 albino mouse after 4 hrs by rotarod test; format: toxicity, organism-based; conditions: in vivo; summary of the method: as §2
Rattus norvegicus [20] = experiment: Anticonvulsant activity in Sprague-Dawley rat assessed as protection against seizure rat at 50 mg/kg, po after 0.25 hr by subcutaneous pentylenetetrazole test; format: functional
Summary of the method: (§5)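 Male Sprague–Dawley rats dosed orally at 50 mg/kg as a 0.5% methylcellulose/water suspension, four animals per time point. Convulsant given subcutaneously at 0.25, 0.5, 1, 2 and 4 h after dosing; rotorod motor impairment assessed in parallel. Read-out: number of rats of four protected.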

Rattus norvegicus [21] = experiment: Anticonvulsant activity in Sprague-Dawley rat assessed as protection against seizure at 50 mg/kg, po after 4 hrs by subcutaneous pentylenetetrazole test; format: functional; summary of the method: as §5
Mus musculus [22] = experiment: Anticonvulsant activity in ip dosed CF1 albino mouse assessed as inhibition of maximal electroshock-induced electrical stimulus at 300 mg/kg after 0.5 hr; format: functional, organism-based; set-up: dose 300 mg/kg; summary of the method: as §1
Mus musculus [23] = experiment: Neurotoxicity in ip dosed CF1 albino mouse at 300 mg/kg after 0.5 hr by rotarod test; format: toxicity, organism-based; set-up: dose 300 mg/kg, route intraperitoneal; conditions: in vivo; summary of the method: as §2
Mus musculus [24] = experiment: Anticonvulsant activity in ip dosed CF1 albino mouse assessed as inhibition of subcutaneous pentylenetetrazole-induced electrical stimulus at 300 mg/kg after 0.5 hr; format: functional, organism-based; set-up: dose 300 mg/kg; summary of the method: as §1
Rattus norvegicus [25] = experiment: Anticonvulsant activity in Sprague-Dawley rat assessed as protection against seizure at 50 mg/kg, po after 0.5 hr by subcutaneous pentylenetetrazole test; format: functional; summary of the method: as §5
Rattus norvegicus [26] = experiment: Anticonvulsant activity in Sprague-Dawley rat assessed as protection against seizure at 50 mg/kg, po after 1 hr by subcutaneous pentylenetetrazole test; format: functional, organism-based; set-up: dose 50 mg/kg; summary of the method: as §5
Rattus norvegicus [27] = experiment: Anticonvulsant activity in Sprague-Dawley rat assessed as protection against seizure at 50 mg/kg, po after 2 hrs by subcutaneous pentylenetetrazole test; format: functional, organism-based; set-up: dose 50 mg/kg; summary of the method: as §5
Rattus norvegicus [28] = experiment: Neurotoxicity in po dosed Sprague-Dawley rat at 50 mg/kg by rotarod test; format: toxicity, organism-based; set-up: dose 50 mg/kg, route oral; conditions: in vivo; summary of the method: as §5
[29] = Neurotoxicity in po dosed Sprague-Dawley rat after 2 hrs by rotarod test; format: toxicity, organism-based; conditions: in vivo
Rattus norvegicus [30] = experiment: Antiepileptic activity in pilocarpine-induced status prevention in Sprague-Dawley rat assessed as weight change in post first stage 3 seizure at 450 mg/kg after 24 hrs; format: functional
Summary of the method: (§6)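 Pilocarpine-induced status prevention in rats. Compound given ip at time zero (65 or 450 mg/kg), followed by a challenge dose of pilocarpine. Seizure severity scored on the Racine scale. Average weight change (g, ±SEM) recorded for protected and non-protected rats.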

Rattus norvegicus [31] = species: Rattus norvegicus; experiment: Anticonvulsant activity in rat assessed as inhibition of maximal electroshock-induced electrical stimulus; format: functional
Rattus norvegicus [32] = species: Rattus norvegicus; experiment: Protective index, ratio of TD50 for rat by rotarod test to ED50 for rat by MES test; format: functional
Mus musculus [33] = experiment: Anticonvulsant activity in ip dosed CF1 albino mouse assessed as inhibition of maximal electroshock-induced electrical stimulus after 2 hrs; format: functional; summary of the method: as §1
Rattus norvegicus [34] = experiment: Antiepileptic activity in pilocarpine-induced status prevention in Sprague-Dawley rat assessed as weight change in post first stage 3 seizure at 65 mg/kg after 24 hrs; format: functional; summary of the method: as §6

SMILES	Activity (Mus musculus [1]) [mg/kg]	Activity (Mus musculus [2]) [mg/kg]	Activity (Mus musculus [3]) [mg/kg]	log K [4]	Activity (Rattus norvegicus [6])	Activity (Rattus norvegicus [7])	Activity (Rattus norvegicus [8])	Activity (Rattus norvegicus [9])	Activity (Mus musculus [13])	Activity (Mus musculus [14])	Activity (Mus musculus [15])	Activity (Mus musculus [16]) [mg/kg]	Activity (Rattus norvegicus [20])	Activity (Rattus norvegicus [21])	Activity (Mus musculus [22])	also measured
CC1(C)CC(=O)N(Nc2ccccc2)C1=O	300	300	100	1.471	inactive	50%	inactive	inactive	inactive	inactive	Not Active	–	–	–	–	Activity (Rattus norvegicus [5]): 25%; ED50 (Rattus norvegicus [10]): 69.9 mg/kg; TD50 at 0.5 h [11]: 500 mg/kg; Ratio TD50/ED50 (Rattus norvegicus [12]): 7.15
CCC1(CC)CC(=O)N(Nc2ccc(Cl)cc2Cl)C1=O	300	100	100	2.552	–	–	–	–	–	inactive	Not Active	300	–	–	–	Activity (Mus musculus [17]): 100 mg/kg
CCC1(C)CC(=O)N(Nc2ccc(Cl)cc2Cl)C1=O (centres undefined)	300	100	30	2.334	25%	inactive	25%	inactive	–	–	–	300	–	–	–	Activity (Mus musculus [18]): 300 mg/kg; Activity (Mus musculus [19]): 300 mg/kg; Activity (Mus musculus [17]): 100 mg/kg; Activity (Rattus norvegicus [5]): inactive
CCC1(C)CC(=O)NC1=O (centres undefined) [ETHOSUXIMIDE]	–	100	–	–	–	–	–	–	inactive	–	Not Active	–	inactive	inactive	inactive	Activity (Mus musculus [18]): 300 mg/kg; Activity (Mus musculus [23]): Not Active
CC1(C)CC(=O)N(Nc2ccc(Br)cc2)C1=O	300	–	300	1.864	25%	25%	50%	50%	–	inactive	Not Active	300	–	–	–	Activity (Mus musculus [17]): 100 mg/kg; Activity (Mus musculus [24]): inactive
O=C1C2CCCCC2C(=O)N1Nc1ccccc1 (centres undefined)	300	300	–	1.937	25%	inactive	inactive	inactive	inactive	inactive	Not Active	–	25%	inactive	–	Activity (Rattus norvegicus [5]): inactive; Activity (Rattus norvegicus [25]): inactive; Activity (Rattus norvegicus [26]): inactive; Activity (Rattus norvegicus [27]): inactive; Activity (Rattus norvegicus [28]): Non-toxic; Activity (Mus musculus [23]): Not Active
CCCC1(C)CC(=O)N(Nc2ccc(Cl)cc2Cl)C1=O (centres undefined)	–	100	–	2.647	–	–	–	–	inactive	inactive	Not Active	–	25%	25%	inactive	Activity (Rattus norvegicus [25]): 50%; Activity (Rattus norvegicus [26]): Active; Activity (Rattus norvegicus [27]): inactive; Activity (Rattus norvegicus [28]): Non-toxic; Activity (Mus musculus [23]): Not Active
O=C1NC(=O)C(c2ccccc2)(c2ccccc2)N1 [PHENYTOIN]	30	30	100	–	Active	inactive	–	inactive	–	–	–	–	–	–	–	Activity (Mus musculus [19]): 100 mg/kg; TD50 at 2 h [29]: > 500 mg/kg
Cc1ccc(NN2C(=O)C3CCCCC3C2=O)cc1 (centres undefined)	–	–	300	2.028	–	–	–	–	inactive	inactive	Not Active	–	–	–	inactive	Activity (Rattus norvegicus [30]): 10.2 g; Activity (Mus musculus [24]): inactive
O=C1CC2(CCCC2)C(=O)N1Nc1ccccc1	–	–	–	–	–	–	–	–	–	–	–	–	–	–	–	ED50 (Rattus norvegicus [31]): 76.3 mg/kg; Ratio TD50/ED50 (Rattus norvegicus [32]): 3.44
CCC1(CC)CC(=O)N(Nc2ccc(Cl)cc2)C1=O	–	100	300	2.314	–	–	–	–	–	–	–	300	–	–	inactive	Activity (Mus musculus [18]): 300 mg/kg; Activity (Mus musculus [19]): 300 mg/kg; Activity (Mus musculus [33]): 100 mg/kg
CCCCC1(C)CC(=O)N(Nc2ccc(Br)cc2)C1=O (centres undefined)	–	300	300	2.539	–	–	–	–	inactive	inactive	Not Active	–	inactive	inactive	inactive	Activity (Rattus norvegicus [25]): 25%; Activity (Rattus norvegicus [26]): inactive; Activity (Rattus norvegicus [27]): inactive; Activity (Rattus norvegicus [28]): Non-toxic
CC1(C)CC(=O)N(Nc2cccc(Cl)c2)C1=O	100	–	300	2.071	–	–	–	–	inactive	inactive	Not Active	–	–	–	–	Activity (Rattus norvegicus [34]): 15 g; Activity (Mus musculus [24]): inactive
